ChEMBL document CHEMBL1121539, “Antitumor structure-activity relations. Nitrosoureas vs. L-1210 leukemia” (J Med Chem, 1980)

Legend:
[1] = Partition coefficient (logP); assay type: physicochemical; conditions: octanol/water
Method in brief: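 Shake partitioning between octanol and distilled water gave log P. For carboxylate substituents, log P was taken in 0.1 N NaOH, with Na+ as counterion.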

[2] = tested on: L1210; assay: Tested for 3 log kill of leukemia cells; assay type: functional, Mus musculus
Method in brief: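 L-1210 leukemia cells (10^4) were inoculated intracerebrally into BDF2 mice, and drug was given intraperitoneally. The end point was the dose giving 3 log kill, expressed as log 1/C. The value comes from one or more individual experiments.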

[3] = tested on: L1210; assay: Toxicity against L-1210 leukemia cells in mice after intraperitoneal administration, activity is expressed as LD10; parameters: LD10: unit not given here; conditions: mouse, in vivo, ip

SMILES	logP ([1]; read-out: logP)	log(1/C) [2]	log(1/LD10) [3]	logP [1]	LD10 [3]
O=NN(CCCl)C(=O)NC1CCS(=O)(=O)CC1	0.19	1.93	1.22	–	–
O=NN(CCCl)C(=O)NC1CCC(=O)NC1=O (stereo not drawn)	–	1.8	1.16	–	–
CCCCCC(C)NC(=O)N(CCCl)N=O (stereo not drawn)	3.55	0.853	0.642	–	–
O=NN(CCCl)C(=O)NCCF	0.95	0.673	0.49	–	–
O=NN(CCCl)C(=O)NC1CCC(CC2CCC(NC(=O)N(CCCl)N=O)CC2)CC1 (stereo not drawn)	6.07	1.36	0.283	–	–
O=NN(CCCl)C(=O)NC1CCCCCCCCCCC1	5.8	0.599	-0.573	–	–
O=NN(CCCl)C(=O)NC1C2CC3CC(C2)CC1C3 (stereo not drawn)	3.62	0.854	0.512	–	–
O=NN(CCCl)C(=O)NC1CCSc2ccccc21 (stereo not drawn)	2.91	1.4	0.585	–	–
O=NN(CCF)C(=O)NC1CCSCC1	1.43	1.69	0.827	–	–
O=NN(CCF)C(=O)NC1CSCSC1	1.54	1.78	0.802	–	–
CC(=O)OCC1CCC(NC(=O)N(CCCl)N=O)CC1 (stereo not drawn)	2.35	1.66	1.02	–	–
O=NN(CCF)C(=O)NCCF	0.38	1.6	1.37	–	–
O=NN(CCCl)C(=O)NC1C(O)CCCC1O (stereo not drawn)	0.16	–	1.17	–	–
O=NN(CCCl)C(=O)NC1CCC(NC(=O)N(CCCl)N=O)CC1 (stereo not drawn)	3.57	–	0.66	–	–
COC1OC(COC(C)=O)C(OC(C)=O)C(NC(=O)N(CCCl)N=O)C1OC(C)=O (stereo not drawn)	0.67	–	1.06	–	–
CC(=O)OC1CCC(NC(=O)N(CCCl)N=O)CC1 (stereo not drawn)	1.66	1.55	0.813	–	–
Cc1cc(C)c(NC(=O)N(CCCl)N=O)c(C)c1	3.11	1.58	0.675	–	–
O=COCC1CCC(NC(=O)N(CCCl)N=O)CC1 (stereo not drawn)	1.85	1.62	1.12	–	–
CCOC(=O)C1(NC(=O)N(CCCl)N=O)CCCCC1	3.45	0.582	-0.214	–	–
O=NN(CCCl)C(=O)NC12CC3CC(CC(C3)C1)C2	3.62	1.16	0.664	–	–
O=NN(CCF)C(=O)NC1CC2CCC1C2 (stereo not drawn)	2.4	1.25	0.547	–	–
CCOC(=O)C1(NC(=O)N(CCCl)N=O)CCCC1	2.88	0.562	0.072	–	–
CC(=O)OCC1OCC(NC(=O)N(CCCl)N=O)C(OC(C)=O)C1OC(C)=O (stereo not drawn)	1.87	1.79	–	–	–
CC(C)(C)C1CCC(NC(=O)N(CCCl)N=O)CC1 (stereo not drawn)	4.66	0.684	-0.212	–	–
CCOC(=O)C1CCCC(NC(=O)N(CCCl)N=O)C1 (stereo not drawn)	2.2	1.41	0.786	–	–
CCOC(=O)C1CCC(NC(=O)N(CCCl)N=O)CC1 (stereo not drawn)	2.2	1.51	0.967	–	–

SMILES	logP ([1]; read-out: logP)	log(1/C) [2]	log(1/LD10) [3]	logP [1]	LD10 [3]
O=NN(CCCl)C(=O)NC1(C(=O)O)CCCC1	1.82	0.605	0.308	–	–
CC(C)(NC(=O)N(CCCl)N=O)C(=O)O	0.91	0.591	-0.049	–	–
CC1CCC(NC(=O)N(CCF)N=O)CC1 (stereo not drawn)	2.72	1.16	0.72	–	–
CC1(C)CCC(NC(=O)N(CCF)N=O)CC1	3.13	1.09	0.674	–	–
O=NN(CCF)C(=O)NC1CCCCC1	2.25	1.34	0.806	–	–
O=NN(CCF)C(=O)NC1CCCCCCCCCCC1	5.22	–	0.496	–	–
O=NN(CCCl)C(=O)N[C@H]1CC[C@@H](C(=O)O)CC1	1.68	1.63	1.03	–	–
C[C@H]1CC[C@H](NC(=O)N(CCCl)N=O)CC1	–	1.55	0.771	–	–
O=NN(CCCl)C(=O)N[C@H]1CC[C@@H](O)CC1	–	1.36	0.735	–	–
O=NN(CCCl)C(=O)N[C@H]1CC[C@H](C(=O)O)CC1	1.53	1.47	1.01	–	–
O=NN(CCCl)C(=O)N[C@H]1CC[C@@H](CC(=O)O)CC1	2.22	1.35	0.701	–	–
O=NN(CCCl)C(=O)N[C@H]1CC[C@H](CC(=O)O)CC1	2.16	1.65	0.863	–	–
O=NN(CCCl)C(=O)N[C@H]1CCCC[C@@H]1Cl	–	1.34	0.672	–	–
O=NN(CCCl)C(=O)N[C@@H]1CCCC[C@H]1O	1.34	1.82	1.1	–	–
CO[C@H]1CC[C@@H](NC(=O)N(CCCl)N=O)CC1	2.09	1.38	0.819	–	–
C[C@H]1S(=O)(=O)C[C@H](NC(=O)N(CCCl)N=O)CS1(=O)=O	-0.53	1.89	0.801	–	–
C[C@H]1CCC[C@@H](NC(=O)N(CCCl)N=O)C1	3.37	1.09	0.315	–	–
O=NN(CCCl)C(=O)N[C@@H]1CCCC[C@@H]1Cl	2.73	0.951	0.446	–	–
CO[C@H]1CC[C@H](NC(=O)N(CCCl)N=O)CC1	2.09	1.44	0.841	–	–
COC(=O)[C@H]1CC[C@H](NC(=O)N(CCCl)N=O)CC1	1.89	–	1.05	–	–
C[C@H]1CCC[C@H](NC(=O)N(CCCl)N=O)C1	–	1.09	–	3.3	0.352
O=NN(CCF)C(=O)N[C@H]1CC[C@H](C(=O)O)CC1	–	1.21	–	1.1	–
C[C@H]1S(=O)(=O)C[C@@H](NC(=O)N(CCCl)N=O)CS1(=O)=O	-0.53	1.89	1.04	–	–
C[C@H]1CC[C@@H](NC(=O)N(CCCl)N=O)CC1	3.3	–	0.435	–	–
O=NN(CCCl)C(=O)N[C@@H]1CCCC[C@@H]1O	1.75	1.32	0.698	–	–
O=NN(CCCl)C(=O)N[C@@H]1CCC[C@H](O)C1	1.11	1.28	0.698	–	–

SMILES	logP ([1]; read-out: logP)	log(1/C) [2]	log(1/LD10) [3]	logP [1]	LD10 [3]
CC(=O)O[C@@H]1[C@@H](OC(C)=O)[C@H](OC(C)=O)CO[C@H]1NC(=O)N(CCCl)N=O	0.82	1.91	1.25	–	–
CC1SCC(NC(=O)N(CCCl)N=O)CS1 (stereo not drawn)	2.49	1.61	1	–	–
CC1(NC(=O)N(CCCl)N=O)CCCC1	2.7	0.576	-0.03	–	–
O=NN(CCF)C(=O)NC1C2CC3CC(C2)CC1C3 (stereo not drawn)	3.04	0.797	0.592	–	–
O=NN(CCCl)C(=O)NC1CCCCC1NC(=O)N(CCCl)N=O (stereo not drawn)	3.57	1.5	0.423	–	–
O=NN(CCCl)C(=O)NC1CC2CCC1C2 (stereo not drawn)	2.98	1.21	0.591	–	–
O=NN(CCCl)C(=O)NC1CCCC1	2.19	0.74	0.215	–	–
CN(C)C(=O)c1ccc(NC(=O)N(CCCl)N=O)cc1	1.07	1.87	–	–	1.27
O=NN(CCF)C(=O)NC1CCSc2ccccc21 (stereo not drawn)	2.33	1.31	0.896	–	–
O=NN(CCCl)C(=O)NC1CCCC(C(=O)O)C1 (stereo not drawn)	1.86	1.47	0.912	–	–
CC1CC(O)C(NC(=O)N(CCCl)N=O)C(O)C1 (stereo not drawn)	0.69	–	1.12	–	–
CC(C)(C)C1CCCC(NC(=O)N(CCCl)N=O)C1 (stereo not drawn)	4.6	0.763	0.239	–	–
O=NN(CCF)C(=O)NC1CS(=O)(=O)CS(=O)(=O)C1	-1.48	1.69	0.626	–	–
O=NN(CCCl)C(=O)NC(Cc1ccccc1)C(=O)O (stereo not drawn)	2.59	1.1	0.563	–	–
O=NN(CCCl)C(=O)NC1CCSCC1	2.07	2.1	1.25	–	–
CC(=O)OCC1CCC(NC(=O)N(CCF)N=O)CC1 (stereo not drawn)	1.77	0.984	0.705	–	–
CCC1CCC(NC(=O)N(CCCl)N=O)CC1 (stereo not drawn)	3.84	1.27	0.445	–	–
O=NN(CCCl)C(=O)NC1CCC(Br)CC1 (stereo not drawn)	2.67	1.24	0.571	–	–
CC1CC(NC(=O)N(CCCl)N=O)CC(C)(C)C1 (stereo not drawn)	4.06	0.294	-0.434	–	–
O=NN(CCCl)C(=O)NC1CCCC(NC(=O)N(CCCl)N=O)C1 (stereo not drawn)	2.74	1.41	0.146	–	–
O=NN(CCCl)C(=O)NC1CCC(Cl)CC1 (stereo not drawn)	2.66	1.25	0.738	–	–
CC(=O)OCC1OC(NC(=O)N(CCCl)N=O)C(OC(C)=O)C(OC(C)=O)C1OC(C)=O (stereo not drawn)	1.04	–	1.41	–	–
CC(=O)OC1CCC(NC(=O)N(CCF)N=O)CC1 (stereo not drawn)	1.33	1.4	0.884	–	–
COCC1OC(O)C(NC(=O)N(CCCl)N=O)C(OC)C1OC (stereo not drawn)	0.8	1.48	0.682	–	–
O=NN(CCCl)C(=O)NCCCl [CARMUSTINE]	–	1.59	0.718	–	–
O=NN(CCCl)C(=O)NC1CCCCC1 [LOMUSTINE]	–	1.25	0.613	–	–
